From ChEMBL document CHEMBL1129364, “Pyrrolobenzothiazepinones and pyrrolobenzoxazepinones: novel and specific non-nucleoside HIV-1 reverse transcriptase inhibitors with antiviral activity” (J Med Chem, 1996)
Calls of active or inactive are those of the source. The calls are words filed in the database; no cut-off is given here.

Experiments:
[1] = target: Human immunodeficiency virus type 1 reverse transcriptase (Human immunodeficiency virus 1, UniProt Q72547); test: (§1) Compound was tested for Inhibition of HIV-1 RT activity.
Summary of the method: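 Recombinant HIV-1 RT (0.1 unit), 37 °C for 30 min in 50 mM Tris·HCl pH 8.2, 1 mM DTT, 80 mM KCl, 12 mM MgCl2, 0.01% Triton X-100. Template-primer poly(rA)/(dT)12-18 with [3H]dTTP or poly(rC)/(dG)12-18 with [3H]dGTP. Compounds added in DMSO (10% final). Stopped with 20% TCA; precipitate counted. IC50 is the mean of at least three experiments.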

[2] = (§2) Effective concentration against 50% survival of HIV -1 infected cells relative to uninfected untreated control (in vitro anti HIV-1 activity); format: functional; conditions: Human immunodeficiency virus 1
Summary of the method: (§3)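 HIV-1-infected CEM T4 lymphocytes were scored for protection from cell death. […] An AZT-treated positive control was run at the same time.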

CEM-SS [3] = test: Cytotoxic concentration against 50% survival of uninfected untreated control CEM-SS cells; format: cell-based; conditions: Homo sapiens
[4] = Selective index is the ratio between IC50 and EC50; format: functional
Summary of the method: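 Selectivity index calculated as CEM-SS cytotoxic IC50 divided by anti-HIV-1 EC50.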

[5] = Effective concentration against 50% survival of HIV -1 infected cells relative to uninfected untreated control (in vitro anti HIV-1 activity); NA ='Not active'; format: functional, Human immunodeficiency virus 1; summary of the method: as §3
MT2 [6] = test: ED50 value determined from the inhibition of HIV strain AZT-sensitive activity tested on MT-2 cell lines.; format: functional; conditions: Homo sapiens, read-out: ED50 (the source's name)
[7] = tested on: Human immunodeficiency virus 1; test: Effective dose against HIV-1 (IIIB strain); NA ='Not active'; format: functional, organism-based
Summary of the method: (§4)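 ED50 measured against a panel of viruses in MT-2, MT-4 and CEM-SS cells. The panel comprised HIV-1 (6S) and (6R), the pyridinone-resistant strain A-17, HIV-1 IIIB, HIV-1 RF, a diphenyl sulfone-resistant HIV, N119, SIV MAC 251 and HIV-2 ROD.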

MT2 [8] = test: IC50 value determined from the inhibition of HIV strain AZT-sensitive activity tested on MT-2 cell lines; format: functional, cell-based; conditions: Homo sapiens
[9] = tested on: Human immunodeficiency virus 1; test: Effective dose against AZT resistant strain; NA ='Not active'; format: functional, organism-based
[10] = tested on: Human immunodeficiency virus 2; test: Inhibitory activity against HIV-2 (ROD); NA ='Not active'; format: functional, organism-based; summary of the method: as §4
[11] = tested on: Human immunodeficiency virus 1; test: Inhibitory activity against HIV-1 (A-17 cell lines); NA ='Not active'; format: functional, organism-based; summary of the method: as §4
[12] = target: Human immunodeficiency virus type 1 protease (Human immunodeficiency virus 1, UniProt Q72874); test: as §1
Summary of the method: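 Recombinant HIV-1 RT (0.1 unit) was incubated 30 min at 37 °C in 50 mM Tris·HCl pH 8.2 with 1 mM DTT, 80 mM KCl, 12 mM MgCl2 and 0.01% Triton X-100. Template-primer was poly(rA)/(dT)12-18 with [3H]dTTP or poly(rC)/(dG)12-18 with [3H]dGTP. DMSO was 10% final. Reactions were stopped with TCA and precipitated radioactivity counted. IC50 is the mean of at least three experiments.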

[13] = tested on: Human immunodeficiency virus 1; test: In vitro inhibitory activity against HIV-1 (A-17) HIV strain; NT ='Not active'; format: functional, organism-based; summary of the method: as §4
MT4 [14] = test: IC50 value determined from the inhibition of HIV strain HIV-1 (6R), activity tested on MT-4 cell lines.; format: functional, cell-based; conditions: Homo sapiens
[15] = SI - selectivity index determined from the ratio of IC50 to the ED50 determined on MT-4 cell lines of AZT-sensitive HIV strain.; format: functional, MT4
MT4 [16] = test: IC50 value determined from the inhibition of HIV strain HIV-1(IIIB), activity tested on MT-4 cell lines.; format: functional, cell-based; conditions: Homo sapiens
MT4 [17] = test: ED50 value determined from the inhibition of HIV strain HIV-1 (6R), activity tested on MT-4 cell lines.; format: functional; conditions: Homo sapiens, read-out: ED50 (the source's name)
CEM-SS [18] = test: ED50 value determined from the inhibition of HIV strain HIV-1 RF, activity tested on CEM-SS cell lines.; format: functional; conditions: Homo sapiens, read-out: ED50 (the source's name)
[19] = Selective index is the ratio between IC50 and EC50 from CEM-SS cells; format: functional
[20] = Selectivity index is the ratio between IC50 and ED50 from HIV-1 (IIIB) on MT-4 cell lines; format: functional, MT4
CEM-SS [21] = test: IC50 value determined from the inhibition of HIV strain HIV-1 RF, activity tested on CEM-SScell lines.; format: functional, cell-based; conditions: Homo sapiens
Summary of the method: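 Cell-protection assay: HIV-1-infected T4 lymphocytes (CEM-SS) scored for survival. The value is the drug concentration giving 50% survival of infected cells relative to uninfected untreated controls. An AZT-treated positive control was run at the same time under identical conditions. Details follow a previously reported procedure.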

MT4 [22] = test: ED50 value determined from the inhibition of HIV strain HIV-1(IIIB), activity tested on MT-4 cell lines.; format: functional; conditions: Homo sapiens, read-out: ED50 (the source's name)
[23] = tested on: Human immunodeficiency virus 2; test: In vitro inhibitory activity against HIV-2 (ROD) HIV strain; NT ='Not active'; format: functional, organism-based; summary of the method: as §4
MT4 [24] = test: IC50 value determined from the inhibition of HIV strain AZT-sensitive activity tested on MT-4 cell lines.; format: functional, cell-based; conditions: Homo sapiens
MT4 [25] = test: ED50 value determined from the inhibition of HIV strain AZT-sensitive activity tested on MT-4 cell lines.; format: functional; conditions: Homo sapiens, read-out: ED50 (the source's name)
[26] = Selectivity index is the ratio between IC50 and ED50 from HIV-1 (6R) on MT-4 cell lines; format: functional, MT4
CEM-SS [27] = test: as §2; format: functional, cell-based; conditions: Homo sapiens; summary of the method: as §3
[28] = Effective concentration against 50% survival of HIV -1 infected cells relative to uninfected untreated control (in vitro anti HIV-1 activity); NA =' Not active'; format: functional, Human immunodeficiency virus 1; summary of the method: as §3

In the case of `O=C1c2cccn2-c2ccccc2OC1c1ccccc1` (stereo unspecified), the IC50 [1] is reported as greater than 300 µM.
For `CC1(c2ccccc2)Oc2ccccc2-n2cccc2C1=O` (stereo unspecified), the EC50 [2] was 350 nM, the IC50 (CEM-SS [3]) was 6.9 µM and the SI [4] was 19.7. For the same molecule, the IC50 [1] was 10 µM.
`CC1(c2ccccc2)Sc2ccccc2-n2cccc2C1=O` (stereo unspecified) showed an EC50 [2] of 810 nM and an IC50 [1] of 5 µM.
For `O=C1c2cccn2-c2ccccc2OC1c1ccc2ccccc2c1` (stereo unspecified), the IC50 [1] was greater than 300 µM.
Molecule `CCC1(c2ccccc2)Sc2c(Cl)cccc2-n2cccc2C1=O` (stereo unspecified) has an IC50 [1] of 500 µM.
Molecule `CCc1cc(NCc2nc3c(Cl)ccc(Cl)c3o2)c(O)nc1C` [L-697661] has an IC50 [1] of 0.15 µM.
For `C=CCC1(CC)Oc2ccccc2-n2cccc2C1=O` (stereo unspecified), the IC50 [1] was 5 µM.
Molecule `CCC1Oc2ccccc2-n2cccc2C1=O` (stereo unspecified) has an IC50 [1] of 100 µM.
Molecule `CCCC1(CC)Oc2ccccc2-n2cccc2C1=O` (stereo unspecified) has an IC50 [1] of 10 µM.
`CCC1(CC=C(C)C)Oc2ccccc2-n2cccc2C1=O` (stereo unspecified) showed an EC50 [2] of 1350 nM, an IC50 (CEM-SS [3]) of 45.2 µM and an SI [4] of 35.
Work on `CCC1(c2ccccc2)C(=O)c2cccn2-c2ccccc2S1(=O)=O` (stereo unspecified) yielded an IC50 [1] greater than 300 µM.
For `O=C1c2cccn2-c2cc3ccccc3cc2OC1c1ccccc1` (stereo unspecified), the IC50 [1] was greater than 300 µM.
Molecule `C=CCC1(c2ccccc2)Oc2ccccc2-n2cccc2C1=O` (stereo unspecified) has an EC50 [2] of 710 nM, an IC50 (CEM-SS [3]) of 6.4 µM and an SI [4] of 9. It also gave an IC50 [1] of 25 µM.
In the case of `CCC1(c2ccccc2)Oc2cc3ccccc3cc2-n2cccc2C1=O` (stereo unspecified), the IC50 [1] is reported as 150 µM.
In the case of `CCC1(c2ccccc2)Sc2ccc(C)cc2-n2cccc2C1=O` (stereo unspecified), the IC50 [1] is reported as greater than 600 µM and the IC50 [5] is reported as “Not Active”.
Molecule `CC(C)=CCC1(c2ccccc2)Oc2ccccc2-n2cccc2C1=O` (stereo unspecified) has an IC50 (CEM-SS [3]) of 120 µM and an IC50 [1] greater than 500 µM.
For `CCC1(c2ccccc2)C(=O)c2cccn2-c2ccccc2[S+]1[O-]` (stereo unspecified), the IC50 [1] was 500 µM.
In the case of `CCCC1(c2ccccc2)Oc2ccccc2-n2cccc2C1=O` (stereo unspecified), the IC50 (CEM-SS [3]) is reported as greater than 150 µM and the IC50 [1] is reported as 500 µM.
With `CCC1(c2ccccc2)Sc2ccccc2-n2cccc2C1=O` (stereo unspecified) the EC50 (MT2 [6]) was 8.7 µM, the EC50 [2] was 1800 nM and the IC50 (CEM-SS [3]) was 100 µM. The SI [4] was 55.2, the IC50 [1] was 15 µM and the Activity [7] was “inactive”. For the same molecule, the IC50 (MT2 [8]) was 110 µM, the Activity [9] was “inactive” and the Activity [10] was “inactive”. The Activity [11] was “inactive”.
Molecule `CCOC1=C(c2ccccc2)Oc2ccccc2-n2cccc21` has an IC50 [12] greater than 300 µM.
In the case of `O=C1c2cccn2-c2ccccc2OC1(CC1CC1)c1ccccc1` (stereo unspecified), the IC50 (CEM-SS [3]) is reported as 11.8 µM and the IC50 [1] is reported as greater than 500 µM.
In the case of `CCC1(c2ccccc2)Oc2ccccc2-n2cccc2C1=O` (stereo unspecified), the Activity [13] is reported as “inactive”, the IC50 (MT4 [14]) is reported as 2900 nM and the EC50 [2] is reported as 470 nM. It also gave an IC50 (CEM-SS [3]) of 4.9 µM, an SI [15] of 8 and an IC50 (MT4 [16]) of 3.31 µM. It also gave an EC50 (MT4 [17]) of 1600 nM, an EC50 (CEM-SS [18]) of 120 nM and an SI [19] of 10.4. The IC50 [1] was 0.25 µM, the SI [20] was 25 and the IC50 (CEM-SS [21]) was 10.4 µM. For the same molecule, the EC50 (MT4 [22]) was 130 nM, the Activity [23] was “inactive” and the IC50 (MT4 [24]) was 3.3 µM. The EC50 (MT4 [25]) was 420 nM and the SI [26] was 1.7.
With `Cc1cn([C@H]2C[C@H](N=[N+]=[N-])[C@@H](CO)O2)c(=O)[nH]c1=O` [ZIDOVUDINE] the IC50 (CEM-SS [3]) was greater than 1 µM, the SI [4] was 526 and the EC50 (CEM-SS [27]) was 1.9 nM.
For `CCC1(c2ccc3ccccc3c2)Oc2ccccc2-n2cccc2C1=O` (stereo unspecified), the EC50 [2] was 850 nM, the IC50 (CEM-SS [3]) was 37.3 µM and the SI [4] was 44. It also gave an IC50 [1] of 0.5 µM.
For `O=C1c2cccn2-c2ccccc2SC1c1ccccc1` (stereo unspecified), the IC50 (CEM-SS [3]) was 18.3 µM and the IC50 [1] was 100 µM.
With `CCC1(c2ccccc2)Sc2cccc(Cl)c2-n2cccc2C1=O` (stereo unspecified) the IC50 [28] was “Not Active” and the IC50 [1] was 600 µM.
